The text below walks through data of ChEMBL document CHEMBL4138078, “Structure-based virtual screening and optimization of modulators targeting Hsp90-Cdc37 interaction” (Eur J Med Chem, 2017).

The source made the active and inactive calls. The calls are words filed in the database; no cut-off is given here.

Usually IC50 stands for the concentration at which inhibition is half-maximal. A high value points to a need for much substance. A word on the inhibition: it is the relative decrease from the control value, in per cent. In general, Kd refers to the equilibrium constant for the complex coming apart. Lower therefore signals a tighter complex.

Experiment [1] has as its system MCF7. Description: Antiproliferative activity against human MCF7 cells after 72 hrs by MTT assay. The experiment is classed as functional, cell-based. Conditions: MCF7, 72 h. Summed up:
(§1)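 Cells seeded at 10000/well and left 24 h, then exposed to compounds in DMSO (200 μM down to 0.823 μM, three-fold steps) for 72 h at 37 °C. Viability was read by MTT (5 mg/mL in PBS) with formazan dissolved in DMSO, OD at 490 nm. IC50 was taken from parallel experiments as mean ± SD. Media: MCF-7 in MEM, SKBR-3 in RPMI-1640, A549 in F12K, each with 10% FCS.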

Experiment [2] has as its target T1, Heat shock protein HSP90 (Homo sapiens, UniProt P07900+P08238). Briefly: Inhibition of GA-FITC binding to N-terminal GST-tagged HSP90 (unknown origin) expressed in Escherichia coli at 100 uM after 30 mins fluorescence polarization assay relative to control.
In experiment [3] the test system is A549. Description: Antiproliferative activity against human A549 cells after 72 hrs by MTT assay. The format is functional, cell-based. As to conditions: A549, 72 h. Summed up:
as §1
In general terms: Tetrazolium assays rely on reduction of a dye to a coloured formazan, in cell work by metabolically active cells.

The subject of experiment [4] is SK-BR-3. Description: Antiproliferative activity against human SKBR3 cells after 72 hrs by MTT assay. The experiment is classed as functional, cell-based. As to conditions: SK-BR-3, 72 h. Put shortly: as §1
Experiment [5] is filed under the species Homo sapiens. Description: Inhibition of full length His-tagged HSP90/GST-tagged Cdc37 (unknown origin) interaction at 100 uM after 1 hr by HTRF assay relative to control. Put shortly:
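HTRF assay using His-tagged full-length Hsp90 and GST-tagged Cdc37 M, each 250 nM final, in PBS with an extra 400 mM KF, pH 7.4. Compound incubated 1 h at 37 °C. Anti-GST-Cryptate and anti-6His-XL665 then added, 0.5 h at 37 °C. Ex 320 nm; ratio = (665/620 nm) × 10000. No-compound negative control and reagent-only blank.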
For orientation: Time-resolved FRET reads energy transfer from a long-lived donor to a nearby acceptor.

Experiment [6] concerns the target T1, Heat shock protein HSP90. Briefly: Binding affinity to N-terminal GST-tagged HSP90 (unknown origin) expressed in Escherichia coli by biolayer interferometry analysis.
Experiment [7] is described as follows: Inhibition of full length His-tagged HSP90/GST-tagged Cdc37 (unknown origin) interaction after 1 hr by HTRF assay. More on the design: species or system Homo sapiens. Summed up: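 Final 250 nM each of His-Hsp90 (full length) and GST-Cdc37 M in PBS with extra 400 mM KF, pH 7.4. Compound added (300 μM to 1.23 μM, three-fold steps), 1 h at 37 °C. Anti-GST-cryptate and anti-6His-XL665 added, 0.5 h at 37 °C. TR-FRET read at ex 320 nm, em 665/620 nm, ratio ×10000. No-compound and reagent-only controls included.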

Experiment [8] addresses T1, Heat shock protein HSP90. Briefly: Inhibition of N-terminal GST-tagged HSP90 ATPase activity (unknown origin) expressed in Escherichia coli at 100 uM after 1 hr in presence of ATP by spectrophotometric assay relative to control. Summed up: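 ADP Hunter Plus ADP-detection kit. Compound at 100 μM final in 15 mM HEPES, 20 mM NaCl, 1 mM EDTA, 10 mM MgCl2, 0.02% Tween20, pH 7.4. Mixed in equal volumes with Hsp90 (5 μM) and ATP (100 μM), 1 h at 37 °C. Detection reagents A and B added, 30 min at room temperature; ex 540/em 620 nm. Protein-free background; no-ligand wells set as 100% activity.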

The species entered for experiment [9] is Homo sapiens. Briefly: Inhibition of full length His-tagged HSP90/GST-tagged Cdc37 (unknown origin) interaction at 10 uM after 1 hr by HTRF assay relative to control.
Experiment [10] is filed under the species Homo sapiens. Briefly: Inhibition of HSP90/Cdc37 protein-protein interaction in human SKBR3 cells assessed as decrease in Akt level after 24 hrs by Western blot analysis. The experiment is classed as cell-based. Summed up: (§2)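 SKBR-3 cells treated with compound at 1, 10 and 50 μM for 24 h. After a PBS rinse and trypsinisation, cells lysed in Tris-HCl pH 7.5 buffer with NaCl, EDTA, NP-40, PMSF, NaF and DTT; lysate spun 12000 rpm, 10 min, 4 °C. Protein by BCA, equal loads on SDS-PAGE. Probed for Hsp90, Akt, Cdk4, β-actin; DyLight 800 secondary, infrared imaging.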
For orientation: In western blotting, separated proteins are transferred to a membrane and probed.

Experiment [11] relates to A549. Briefly: Antiproliferative activity against human A549 cells at 10 uM after 72 hrs by MTT assay relative to control. The experiment is classed as functional.
The test system of experiment [12] is MCF7. Briefly: Antiproliferative activity against human MCF7 cells at 10 uM after 72 hrs by MTT assay relative to control. The format is functional.
For experiment [13], the species on record is Homo sapiens. Briefly: Inhibition of HSP90/Cdc37 protein-protein interaction in human SKBR3 cells assessed as decrease in CDK4 level after 24 hrs by Western blot analysis. The experiment is classed as cell-based. Summed up: as §2
The species entered for experiment [14] is Homo sapiens. Briefly: Inhibition of N-terminal GST-tagged HSP90/Cdc37 (unknown origin) interaction expressed in Escherichia coli at 20 uM preincubated with Cdc37 for 1 hr followed by addition to HSP90 by GST-pull down assay. Put shortly: (§3)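 Pull-down with 10 μg GST-Hsp90 N-terminal domain immobilised as bait on glutathione resin spin columns. Compound incubated with Cdc37 for 1 h at 37 °C, then added to the columns. Loading buffer 25 mM Tris, 0.15 M NaCl, pH 7.2; elution with extra 10 mM reduced glutathione; spins 1 min at 1,000 × g, 4 °C. Eluate analysed by SDS-PAGE and anti-GST/anti-His western blot.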

The subject of experiment [15] is SK-BR-3. Description: Effect on HSP90 level in human SKBR3 cells at 1 to 50 uM after 24 hrs by Western blot analysis. The experiment is classed as functional, cell-based. Put shortly:
as §2

Experiment [16] has as its system SK-BR-3. Description: Antiproliferative activity against human SKBR3 cells at 10 uM after 72 hrs by MTT assay relative to control. The format is functional.
Experiment [17] is filed under the species Homo sapiens. Briefly: Inhibition of N-terminal GST-tagged HSP90/Cdc37 (unknown origin) interaction expressed in Escherichia coli preincubated with Cdc37 for 1 hr followed by addition to HSP90 by GST-pull down assay. Put shortly:
as §3

For the molecule `CC.COc1ccc(NC(=O)C2=C(C)Nc3nc(CCCO)nn3[C@H]2c2ccc(OC)c(OC)c2)cc1`, the IC50 was more than 100 µM in the experiment on MCF7 [1], more than 100 µM in the experiment on A549 [3], more than 100 µM in the experiment on SK-BR-3 [4] and 154 µM in experiment [7]. In addition, the inhibition entry on Heat shock protein HSP90 [2] was “inactive”. The inhibition worked out at 36.6% in the experiment listed under Homo sapiens [5] and 45.7% on Heat shock protein HSP90 [8]. This molecule also had a Kd on Heat shock protein HSP90 [6] of more than 100 µM.
For `CO[C@H]1/C=C\C=C(/C)C(=O)NC2=CC(=O)C(NCCN(C)C)=C(C[C@@H](C)C[C@H](OC)[C@H](O)[C@@H](C)/C=C(\C)[C@@H]1OC(N)=O)C2=O` (stereo in doubt), the inhibition entry in the experiment filed under Homo sapiens [9] is “inactive”.
Turning to `CC1=C(O)C(=O)C=C2C1=CC=C1[C@@]2(C)CC[C@@]2(C)[C@@H]3C[C@](C)(C(=O)O)CC[C@]3(C)CC[C@]12C` [CELASTROL], the inhibition result was “Dose-dependent effect” in the experiment listed under Homo sapiens [10], 92.3% in the experiment listed under Homo sapiens [5], “Dose-dependent effect” in the experiment filed under Homo sapiens [13] and 79.3% in the experiment listed under Homo sapiens [9]. Besides, the results for the Activity with A549 [11], with MCF7 [12] and in the experiment on SK-BR-3 [16] were 95.43%, 98.62% and 97.62%, respectively. Further, the inhibition result in the experiment listed under Homo sapiens [14] was “Active”. In addition, in the experiment on SK-BR-3 [15], the outcome was inactive.
`Cn1nccc1NS(=O)(=O)c1ccc(NC(=O)CCC(=O)Nc2ccc(S(=O)(=O)Nc3ccnn3C)cc2)cc1`: the IC50 in the experiment with MCF7 [1] is 26.4 µM; in the experiment with A549 [3] it was 38.4 µM; in the experiment with SK-BR-3 [4], 14.7 µM; in [7], 27 to 27.4 µM. The inhibition entry was “Dose-dependent effect” in the experiment filed under Homo sapiens [10], 79.4% in the experiment listed under Homo sapiens [5], “Dose-dependent effect” in the experiment listed under Homo sapiens [13] and “Dose-dependent effect” in the experiment listed under Homo sapiens [17]. The molecule further displayed a Kd on Heat shock protein HSP90 [6] of 40 to 40.4 µM. For the same molecule, in the experiment on SK-BR-3 [15], the outcome was inactive.
With `Cc1cc(NS(=O)(=O)c2ccc(NC(=O)CCCC(=O)Nc3ccc(S(=O)(=O)Nc4cc(C)on4)cc3)cc2)no1`, the IC50 was 66.9 µM in the experiment with MCF7 [1], 75.3 µM in the experiment on A549 [3], 59.4 µM in the experiment with SK-BR-3 [4] and 76.9 to 77 µM in experiment [7]. Moreover, the inhibition result on Heat shock protein HSP90 [2] was “inactive”. Moreover, the inhibition was 59.3% in the experiment listed under Homo sapiens [5], “Dose-dependent effect” in the experiment listed under Homo sapiens [17] and less than 10% on Heat shock protein HSP90 [8]. Also, the Kd on Heat shock protein HSP90 [6] is 80.4 µM.
